Activity calls are given as the source filed them. No cut-off for these calls is given here.
Columns and labels:
[1] = target: Dual specificity mitogen-activated protein kinase kinase; MEK1/2 (Homo sapiens) (UniProt P36507+Q02750); test: Inhibition of MEK1/2 in human HCC827 cells assessed as blocking of MEK1/2 pulldown at 1 uM in presence of TL13-68 incubated for 2 hrs by Western blot analysis; assay type: cell-based
Method in brief: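 H1975 or HCC827 cells treated with 1 μM compound or DMSO for 2 h, rinsed twice in cold PBS, and lysed in M-PER with protease/phosphatase inhibitors. Lysate rocked overnight at 4 °C with 1 μM TL13-68, then streptavidin pulldown with five cold washes. Bound kinases detected by Western blot. Two independent experiments.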

[2] = target: Activin receptor type-2B (Homo sapiens) (UniProt Q13705); test: Binding affinity to wild-type human ACVR2B (H169 to D504 residues) expressed in bacterial expression system assessed as residual binding level at 1 uM by Kinomescan method relative to control
Method in brief: (§1)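 Active-site-directed KinomeScan competition binding panel covering 468 kinases, compound tested at 1 μM. Each readout is the kinase signal remaining with compound, expressed as a percentage of the DMSO control. […]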

[3] = target: RAC-gamma serine/threonine-protein kinase (Homo sapiens) (UniProt Q9Y243); test: Binding affinity to wild-type human partial length AKT3 expressed in bacterial expression system assessed as residual binding level at 1 uM by Kinomescan method relative to control
Sequence of RAC-gamma serine/threonine-protein kinase (Homo sapiens) (Q9Y243 whole entry, the tested form may be a part): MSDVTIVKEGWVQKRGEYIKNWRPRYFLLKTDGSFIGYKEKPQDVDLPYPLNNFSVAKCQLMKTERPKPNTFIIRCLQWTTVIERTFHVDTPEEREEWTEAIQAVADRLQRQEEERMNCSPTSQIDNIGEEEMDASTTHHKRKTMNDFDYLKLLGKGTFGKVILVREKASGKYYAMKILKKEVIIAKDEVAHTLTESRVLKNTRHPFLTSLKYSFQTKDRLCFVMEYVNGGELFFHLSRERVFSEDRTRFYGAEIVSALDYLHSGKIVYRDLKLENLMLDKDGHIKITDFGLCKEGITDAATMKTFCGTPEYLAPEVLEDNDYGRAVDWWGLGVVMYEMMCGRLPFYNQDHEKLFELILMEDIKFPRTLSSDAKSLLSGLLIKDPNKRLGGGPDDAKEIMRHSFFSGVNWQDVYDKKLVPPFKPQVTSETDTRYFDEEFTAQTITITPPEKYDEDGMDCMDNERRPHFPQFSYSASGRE

[4] = target: Cyclin-dependent kinase 3 (Homo sapiens) (UniProt Q00526); test: Binding affinity to wild-type human full length CDK3 (M1 to H305 residues) expressed in bacterial expression system assessed as residual binding level at 1 uM by Kinomescan method relative to control; method in brief: as §1
Sequence of Cyclin-dependent kinase 3 (Homo sapiens) (Q00526 whole entry, looked up, the tested form may be a part): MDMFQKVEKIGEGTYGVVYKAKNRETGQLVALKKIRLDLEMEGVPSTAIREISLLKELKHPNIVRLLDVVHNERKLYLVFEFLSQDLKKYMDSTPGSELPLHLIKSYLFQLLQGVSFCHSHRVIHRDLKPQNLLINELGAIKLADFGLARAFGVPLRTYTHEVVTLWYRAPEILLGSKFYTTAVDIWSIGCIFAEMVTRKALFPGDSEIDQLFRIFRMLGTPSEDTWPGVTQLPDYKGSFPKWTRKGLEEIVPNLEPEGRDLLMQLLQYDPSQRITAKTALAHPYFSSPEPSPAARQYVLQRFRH

[5] = target: Casein kinase II subunit alpha (Homo sapiens) (UniProt P68400); test: Binding affinity to wild-type human full length CSNK2A1 (M1 to Q391 residues) expressed in mammalian expression system assessed as residual binding level at 1 uM by Kinomescan method relative to control
Method in brief: (§2)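 KinomeScan, an active site-directed competition binding panel of 468 kinases. The test compound was at 1 μM. The readout is remaining kinase binding as a percentage of the DMSO control. Scores above 35% were treated as weak binding and not listed.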

[6] = target: Ephrin type-A receptor 3 (Homo sapiens) (UniProt P29320); test: Binding affinity to wild-type human partial length EPHA3 (D604 to K889 residues) expressed in bacterial expression system assessed as residual binding level at 1 uM by Kinomescan method relative to control
Method in brief: (§3)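 Active-site-directed competition binding panel of 468 kinases (KinomeScan), compound at 1 μM. The read-out is kinase remaining bound, given as a percentage of the DMSO control. […]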

[7] = target: Mitogen-activated protein kinase 6 (Homo sapiens) (UniProt Q16659); test: Binding affinity to wild-type human partial length ERK3 (M1 to P413 residues) expressed in bacterial expression system assessed as residual binding level at 1 uM by Kinomescan method relative to control
Sequence of Mitogen-activated protein kinase 6 (Homo sapiens) (Q16659 whole entry, the tested form may be a part): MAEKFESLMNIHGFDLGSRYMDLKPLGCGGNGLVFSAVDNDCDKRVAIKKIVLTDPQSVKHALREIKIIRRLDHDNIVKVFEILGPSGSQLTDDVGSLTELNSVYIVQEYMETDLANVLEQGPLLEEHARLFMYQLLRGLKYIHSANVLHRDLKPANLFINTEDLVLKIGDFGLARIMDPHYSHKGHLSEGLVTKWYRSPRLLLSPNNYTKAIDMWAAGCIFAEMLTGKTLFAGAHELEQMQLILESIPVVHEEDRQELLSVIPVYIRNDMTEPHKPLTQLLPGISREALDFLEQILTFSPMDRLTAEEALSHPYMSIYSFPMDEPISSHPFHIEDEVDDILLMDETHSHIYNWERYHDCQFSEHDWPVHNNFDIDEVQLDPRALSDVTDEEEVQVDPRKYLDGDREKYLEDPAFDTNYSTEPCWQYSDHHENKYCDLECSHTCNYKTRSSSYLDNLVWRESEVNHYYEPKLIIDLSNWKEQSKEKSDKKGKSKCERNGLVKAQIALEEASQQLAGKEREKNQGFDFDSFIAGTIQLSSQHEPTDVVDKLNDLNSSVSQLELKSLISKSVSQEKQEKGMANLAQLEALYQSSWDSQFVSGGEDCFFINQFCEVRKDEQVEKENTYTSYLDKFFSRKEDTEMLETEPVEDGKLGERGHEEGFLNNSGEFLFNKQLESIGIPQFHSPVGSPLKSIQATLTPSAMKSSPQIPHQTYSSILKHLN

[8] = target: Tyrosine-protein kinase Fes/Fps (Homo sapiens) (UniProt P07332); test: Binding affinity to wild-type human partial length FES (I527 to R822 residues) expressed in bacterial expression system assessed as residual binding level at 1 uM by Kinomescan method relative to control
Sequence of Tyrosine-protein kinase Fes/Fps (Homo sapiens) (P07332 whole entry, the tested form may be a part): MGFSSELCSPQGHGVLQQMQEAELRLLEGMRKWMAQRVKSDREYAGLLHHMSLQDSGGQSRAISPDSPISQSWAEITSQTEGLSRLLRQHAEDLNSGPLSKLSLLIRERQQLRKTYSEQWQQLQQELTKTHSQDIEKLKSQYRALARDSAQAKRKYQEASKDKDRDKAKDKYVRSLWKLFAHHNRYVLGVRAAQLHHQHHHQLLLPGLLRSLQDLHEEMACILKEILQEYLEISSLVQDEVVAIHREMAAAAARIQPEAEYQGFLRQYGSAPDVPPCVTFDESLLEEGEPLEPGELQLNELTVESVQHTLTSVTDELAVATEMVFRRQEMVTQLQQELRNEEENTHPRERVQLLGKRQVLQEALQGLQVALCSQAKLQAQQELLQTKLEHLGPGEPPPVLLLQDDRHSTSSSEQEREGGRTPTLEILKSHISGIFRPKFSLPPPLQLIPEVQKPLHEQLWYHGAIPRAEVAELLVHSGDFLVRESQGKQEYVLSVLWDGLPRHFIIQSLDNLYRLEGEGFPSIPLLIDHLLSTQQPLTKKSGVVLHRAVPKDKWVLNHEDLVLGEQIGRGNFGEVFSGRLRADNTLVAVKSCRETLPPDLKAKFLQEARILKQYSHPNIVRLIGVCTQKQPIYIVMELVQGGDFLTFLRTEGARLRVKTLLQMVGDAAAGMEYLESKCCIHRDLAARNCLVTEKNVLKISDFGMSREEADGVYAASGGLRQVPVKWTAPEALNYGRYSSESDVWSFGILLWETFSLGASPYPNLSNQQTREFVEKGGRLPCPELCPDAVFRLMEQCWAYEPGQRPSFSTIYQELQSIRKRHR

[9] = target: Serine/threonine-protein kinase LATS2 (Homo sapiens) (UniProt Q9NRM7); test: Binding affinity to wild-type human partial length LATS2 (Q641 to V1088 residues) expressed in mammalian expression system assessed as residual binding level at 1 uM by Kinomescan method relative to control
[10] = target: MAP/microtubule affinity-regulating kinase 3 (Homo sapiens) (UniProt P27448); test: Binding affinity to wild-type human full length MARK3 (M1 to L729 residues) expressed in bacterial expression system assessed as residual binding level at 1 uM by Kinomescan method relative to control; method in brief: as §2
[11] = target: Serine/threonine-protein kinase 38-like (Homo sapiens) (UniProt Q9Y2H1); test: Binding affinity to wild-type human partial length NDR2 (N34 to E447 residues) expressed in bacterial expression system assessed as residual binding level at 1 uM by Kinomescan method relative to control; method in brief: as §3
[12] = target: Serine/threonine-protein kinase Nek3 (Homo sapiens) (UniProt P51956); test: Binding affinity to wild-type human full length NEK3 (M1 to R506 residues) expressed in mammalian expression system assessed as residual binding level at 1 uM by Kinomescan method relative to control; method in brief: as §2
[13] = target: Protein kinase C theta type (Homo sapiens) (UniProt Q04759); test: Binding affinity to wild-type human partial length PRKCQ (L350 to S706 residues) expressed in bacterial expression system assessed as residual binding level at 1 uM by Kinomescan method relative to control; method in brief: as §3
Sequence of Protein kinase C theta type (Homo sapiens) (Q04759 whole entry, looked up, the tested form may be a part): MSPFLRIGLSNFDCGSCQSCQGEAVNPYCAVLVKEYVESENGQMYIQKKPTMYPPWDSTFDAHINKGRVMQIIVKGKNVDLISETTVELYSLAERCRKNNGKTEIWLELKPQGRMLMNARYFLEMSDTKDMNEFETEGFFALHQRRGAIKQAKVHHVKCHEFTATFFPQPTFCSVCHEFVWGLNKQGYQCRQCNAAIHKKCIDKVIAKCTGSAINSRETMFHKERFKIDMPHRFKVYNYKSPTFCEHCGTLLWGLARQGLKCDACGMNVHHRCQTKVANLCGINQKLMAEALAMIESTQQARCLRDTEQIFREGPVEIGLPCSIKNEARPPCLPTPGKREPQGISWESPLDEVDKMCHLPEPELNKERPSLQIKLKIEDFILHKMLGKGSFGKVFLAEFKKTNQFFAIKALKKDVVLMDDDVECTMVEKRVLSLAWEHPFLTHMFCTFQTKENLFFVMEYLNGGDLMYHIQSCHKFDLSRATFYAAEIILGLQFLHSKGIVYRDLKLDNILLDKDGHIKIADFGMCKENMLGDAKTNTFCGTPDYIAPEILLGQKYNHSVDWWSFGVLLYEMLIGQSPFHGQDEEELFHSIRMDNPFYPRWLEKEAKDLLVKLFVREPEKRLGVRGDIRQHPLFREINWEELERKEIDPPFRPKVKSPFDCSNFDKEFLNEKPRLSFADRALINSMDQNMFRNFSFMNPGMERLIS

[14] = target: Serine/threonine-protein kinase RIO3 (Homo sapiens) (UniProt O14730); test: Binding affinity to wild-type human full length RIOK3 (M1 to E519 residues) expressed in bacterial expression system assessed as residual binding level at 1 uM by Kinomescan method relative to control
Method in brief: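 Active-site-directed competition binding screen across a 468-kinase panel, run with the test compound at 1 μM. The read-out is the kinase signal remaining relative to a DMSO control, reported as a percentage. […]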

[15] = target: STE20-like serine/threonine-protein kinase (Homo sapiens) (UniProt Q9H2G2); test: Binding affinity to wild-type human partial length SLK (S14 to A307 residues) expressed in bacterial expression system assessed as residual binding level at 1 uM by Kinomescan method relative to control
Sequence of STE20-like serine/threonine-protein kinase (Homo sapiens) (Q9H2G2 whole entry, looked up, the tested form may be a part): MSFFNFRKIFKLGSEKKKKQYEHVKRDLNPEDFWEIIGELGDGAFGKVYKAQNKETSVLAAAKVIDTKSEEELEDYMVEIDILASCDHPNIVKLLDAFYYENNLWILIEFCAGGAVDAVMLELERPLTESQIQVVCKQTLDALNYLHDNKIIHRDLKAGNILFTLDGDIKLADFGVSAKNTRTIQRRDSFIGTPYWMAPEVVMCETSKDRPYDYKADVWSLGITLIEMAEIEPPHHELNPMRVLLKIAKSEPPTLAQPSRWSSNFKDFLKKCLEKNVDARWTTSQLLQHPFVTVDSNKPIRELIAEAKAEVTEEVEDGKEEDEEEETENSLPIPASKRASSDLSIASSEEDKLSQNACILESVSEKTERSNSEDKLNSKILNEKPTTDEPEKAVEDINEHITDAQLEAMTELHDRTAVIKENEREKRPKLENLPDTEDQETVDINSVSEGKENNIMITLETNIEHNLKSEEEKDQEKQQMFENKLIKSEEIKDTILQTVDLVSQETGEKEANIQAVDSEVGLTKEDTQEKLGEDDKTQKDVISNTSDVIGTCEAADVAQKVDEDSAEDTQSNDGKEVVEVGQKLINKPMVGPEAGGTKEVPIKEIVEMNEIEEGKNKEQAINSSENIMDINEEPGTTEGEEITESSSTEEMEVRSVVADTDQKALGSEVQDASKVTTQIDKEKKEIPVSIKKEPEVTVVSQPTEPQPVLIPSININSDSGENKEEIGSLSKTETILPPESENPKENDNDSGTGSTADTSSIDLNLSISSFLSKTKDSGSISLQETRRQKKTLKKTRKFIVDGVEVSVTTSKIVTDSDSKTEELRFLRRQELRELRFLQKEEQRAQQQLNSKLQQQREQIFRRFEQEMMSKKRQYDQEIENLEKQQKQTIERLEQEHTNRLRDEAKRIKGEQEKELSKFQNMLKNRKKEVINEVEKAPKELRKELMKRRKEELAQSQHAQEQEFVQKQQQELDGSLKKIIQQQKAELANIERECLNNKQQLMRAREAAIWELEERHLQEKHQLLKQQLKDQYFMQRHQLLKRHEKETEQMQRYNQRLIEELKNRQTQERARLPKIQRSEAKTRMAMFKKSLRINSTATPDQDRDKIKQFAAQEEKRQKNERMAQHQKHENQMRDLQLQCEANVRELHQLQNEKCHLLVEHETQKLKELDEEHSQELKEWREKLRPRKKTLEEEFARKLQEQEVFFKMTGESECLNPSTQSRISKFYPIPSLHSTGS

[16] = target: Non-receptor tyrosine-protein kinase TYK2 (Homo sapiens) (UniProt P29597); test: Binding affinity to wild-type human partial length TYK2 JH1 catalytic domain (V877 to C1187 residues) expressed in mammalian expression system assessed as residual binding level at 1 uM by Kinomescan method relative to control
[17] = target: Serine/threonine-protein kinase WNK1 (Homo sapiens) (UniProt Q9H4A3); test: Binding affinity to wild-type human partial length WNK1 (Q194 to A490 residues) expressed in mammalian expression system assessed as residual binding level at 1 uM by Kinomescan method relative to control
[18] = target: Mitogen-activated protein kinase kinase kinase 19 (Homo sapiens) (UniProt Q56UN5); test: Binding affinity to wild-type human partial length YSK4 (T1019 to H1328 residues) expressed in mammalian expression system assessed as residual binding level at 1 uM by Kinomescan method relative to control
Method in brief: (§4)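 Active site-directed competition binding panel (KinomeScan, 468 kinases). Test compound at 1 μM. Read-out is kinase binding remaining versus DMSO control, expressed as percent of control. Scores above 35% are treated as weak binding.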

[19] = target: Mitogen-activated protein kinase kinase kinase 20 (Homo sapiens) (UniProt Q9NYL2); test: Binding affinity to wild-type human partial length ZAK (M1 to L331 residues) expressed in bacterial expression system assessed as residual binding level at 1 uM by Kinomescan method relative to control; method in brief: as §4
Sequence of Mitogen-activated protein kinase kinase kinase 20 (Homo sapiens) (Q9NYL2 2-800 limits assumed): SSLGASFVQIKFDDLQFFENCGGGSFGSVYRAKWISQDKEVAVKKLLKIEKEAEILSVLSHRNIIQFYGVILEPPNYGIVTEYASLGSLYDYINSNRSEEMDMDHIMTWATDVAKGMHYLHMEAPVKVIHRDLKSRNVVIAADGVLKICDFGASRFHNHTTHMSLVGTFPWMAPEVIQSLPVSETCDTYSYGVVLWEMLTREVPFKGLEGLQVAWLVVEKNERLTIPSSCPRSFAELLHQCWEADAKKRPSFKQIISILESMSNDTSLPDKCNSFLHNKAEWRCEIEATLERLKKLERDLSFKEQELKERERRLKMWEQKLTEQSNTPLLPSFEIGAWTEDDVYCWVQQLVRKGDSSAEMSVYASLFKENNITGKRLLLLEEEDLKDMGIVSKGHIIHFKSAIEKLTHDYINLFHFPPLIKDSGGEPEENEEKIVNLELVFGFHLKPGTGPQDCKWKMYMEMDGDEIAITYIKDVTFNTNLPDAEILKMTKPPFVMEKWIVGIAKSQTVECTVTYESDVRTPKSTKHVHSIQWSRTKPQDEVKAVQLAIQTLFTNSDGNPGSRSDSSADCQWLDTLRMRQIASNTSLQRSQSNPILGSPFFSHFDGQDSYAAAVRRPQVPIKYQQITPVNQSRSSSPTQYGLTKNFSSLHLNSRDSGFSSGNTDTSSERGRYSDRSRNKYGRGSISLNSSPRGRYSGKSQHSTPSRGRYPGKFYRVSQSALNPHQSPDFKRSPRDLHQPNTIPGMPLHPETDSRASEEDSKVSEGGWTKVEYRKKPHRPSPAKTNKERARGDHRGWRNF

[20] = target: Tyrosine-protein kinase ZAP-70 (Homo sapiens) (UniProt P43403); test: Binding affinity to wild-type human partial length ZAP70 (D20 to G299 residues) expressed in mammalian expression system assessed as residual binding level at 1 uM by Kinomescan method relative to control

## C=CC(=O)Nc1ccccc1Nc1nc(Nc2ccc(N3CCN(C)CC3)cc2)ncc1C(=O)Nc1c(C)cccc1Cl
[1]
  inhibition: inactive
[2]
  Activity: 100%
[3]
  Activity: 100%
[4]
  Activity: 100%
[5]
  Activity: 68%
[6]
  Activity: 68%
[7]
  Activity: 100%
[8]
  Activity: 100%
[9]
  Activity: 100%
[10]
  Activity: 90%
[11]
  Activity: 93%
[12]
  Activity: 88%
[13]
  Activity: 86%
[14]
  Activity: 92%
[15]
  Activity: 100%
[16]
  Activity: 100%
[17]
  Activity: 100%
[18]
  Activity: 83%
[19]
  Activity: 98%
[20]
  Activity: 100%

From ChEMBL document CHEMBL4354843, “Structure-Based Design of a Potent and Selective Covalent Inhibitor for SRC Kinase That Targets a P-Loop Cysteine” (J Med Chem, 2020)
